What was measured:
[1] = Inhibitory activity against human aminopeptidase P
Dipeptidyl peptidase 2 = Dipeptidyl peptidase 2 (Homo sapiens, UniProt Q9UHL4); assay: Inhibitory activity against human quiescent cell proline dipeptidase
Prolyl endopeptidase = biological target: T1, Prolyl endopeptidase (Homo sapiens, UniProt P48147); assay: Inhibitory activity against human prolyl endopeptidase
T1 sequence (P48147 whole entry): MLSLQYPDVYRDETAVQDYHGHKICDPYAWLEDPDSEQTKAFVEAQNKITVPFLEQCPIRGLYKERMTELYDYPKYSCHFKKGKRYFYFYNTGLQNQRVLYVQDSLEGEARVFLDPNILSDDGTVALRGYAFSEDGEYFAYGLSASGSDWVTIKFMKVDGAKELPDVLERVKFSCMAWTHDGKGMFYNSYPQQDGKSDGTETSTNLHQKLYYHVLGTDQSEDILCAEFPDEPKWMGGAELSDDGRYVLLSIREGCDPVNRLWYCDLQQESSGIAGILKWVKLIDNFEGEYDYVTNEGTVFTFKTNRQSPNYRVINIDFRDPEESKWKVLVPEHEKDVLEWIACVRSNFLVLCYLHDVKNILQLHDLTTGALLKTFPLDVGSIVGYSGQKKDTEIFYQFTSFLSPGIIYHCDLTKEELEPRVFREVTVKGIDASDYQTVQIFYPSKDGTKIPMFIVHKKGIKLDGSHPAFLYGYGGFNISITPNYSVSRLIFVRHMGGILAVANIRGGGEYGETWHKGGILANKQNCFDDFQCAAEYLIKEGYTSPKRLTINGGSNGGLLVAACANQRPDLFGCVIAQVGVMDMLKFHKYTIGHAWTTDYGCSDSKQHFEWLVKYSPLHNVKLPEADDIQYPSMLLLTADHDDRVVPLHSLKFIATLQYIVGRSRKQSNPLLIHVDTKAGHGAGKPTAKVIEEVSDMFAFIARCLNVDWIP

Dipeptidyl peptidase 4 = Dipeptidyl peptidase 4 (Homo sapiens, UniProt P27487); assay: Inhibitory activity against human recombinant Dipeptidylpeptidase IV
Summary of the method: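 Human recombinant enzyme run in a fluorometric assay with Gly-Pro-AMC as substrate. Cleavage releases fluorescent 7-amino-4-methylcoumarin, which is read to give IC50 values.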

Sequence of Dipeptidyl peptidase 4 (P27487 whole entry): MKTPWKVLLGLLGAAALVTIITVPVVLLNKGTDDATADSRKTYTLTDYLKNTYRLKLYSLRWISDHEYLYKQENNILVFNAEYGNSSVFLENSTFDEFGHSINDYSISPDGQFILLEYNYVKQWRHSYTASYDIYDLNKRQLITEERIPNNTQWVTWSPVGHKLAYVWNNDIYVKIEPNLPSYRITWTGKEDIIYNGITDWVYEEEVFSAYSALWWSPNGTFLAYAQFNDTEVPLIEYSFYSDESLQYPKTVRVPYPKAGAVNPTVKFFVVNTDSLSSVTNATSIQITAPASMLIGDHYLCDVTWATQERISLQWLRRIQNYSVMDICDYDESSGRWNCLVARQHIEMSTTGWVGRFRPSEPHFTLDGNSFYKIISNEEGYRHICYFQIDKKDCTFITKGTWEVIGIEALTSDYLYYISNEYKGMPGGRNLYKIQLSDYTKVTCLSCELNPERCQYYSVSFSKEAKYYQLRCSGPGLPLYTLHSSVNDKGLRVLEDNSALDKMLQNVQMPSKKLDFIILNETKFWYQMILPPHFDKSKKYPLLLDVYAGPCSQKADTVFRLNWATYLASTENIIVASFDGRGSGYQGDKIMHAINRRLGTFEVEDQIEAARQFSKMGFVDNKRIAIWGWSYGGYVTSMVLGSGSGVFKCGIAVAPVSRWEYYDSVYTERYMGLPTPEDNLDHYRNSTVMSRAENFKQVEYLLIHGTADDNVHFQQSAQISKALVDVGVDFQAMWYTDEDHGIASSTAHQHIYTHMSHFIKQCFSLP

- IC50 [1]: > 100 µM
- IC50 (Dipeptidyl peptidase 2): 50 µM
- IC50 (Prolyl endopeptidase): > 100 µM
- IC50 (Dipeptidyl peptidase 4): 4.6 µM
Structure (SMILES): N[C@H](C(=O)N1CCCC1)[C@H]1CC[C@@H](O)C1

Source: ChEMBL document CHEMBL1148427, “Diastereoselective synthesis and configuration-dependent activity of (3-substituted-cycloalkyl)glycine pyrrolidides and thiazolidides as dipeptidyl peptidase IV inhibitors” (Bioorg Med Chem Lett, 2004)
